In ChEMBL document CHEMBL3244050, “Synthesis and biological activity of beta-endorphin and analogues. Additional evidence for multiple opiate receptors” (J Med Chem, 1978):

Key:
[1] = Retardation factor of the compound using 1-butanol-pyridine-0.6 M ammonium acetate in 0.1% aqueous acetic acid at ratio of 5:3:11 (v/v) as solvent system by partition chromatography; type: physicochemical; conditions: buffer
[2] = Retardation factor of the compound measured at 400 V for 4 hrs by paper electrophoresis; type: physicochemical
[3] = Retardation factor of the compound using 1-butanol-pyridine-acetic acid-water at ratio of 6.0:6.0:1.2:4.8 as solvent system by thin layer chromatography; type: physicochemical; conditions: buffer
[4] = Retardation factor of the compound using 1-butanol-acetic acid-water at ratio of 4:3:3 as solvent system by thin layer chromatography; type: physicochemical; conditions: buffer
Cavia porcellus [5] = species on record: Cavia porcellus; assay: Modulation of opioid receptor in guinea pig ileum assessed as inhibition of electrically evoked contractions; type: tissue-based
Outline: (§1)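 Guinea pig ileum, electrically stimulated; depression of contractions measured. Each tissue received increasing concentrations of only one compound, to avoid tachyphylaxis seen with repeat doses given 30 min apart. ID50 taken from log-probit plots of five increasing concentrations, each the mean from six tissues. The relative value is expressed against natural sheep beta-endorphin.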

[6] = target: T1, Opioid receptor (Rattus norvegicus) (UniProt P33533+P34975+P33535); assay: Displacement of [3H]naloxone from opioid receptor in rat brain after 30 mins relative to natural sheep beta-endorphin; type: tissue-based
Outline: (§2)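 Rat brain homogenate (2-mL aliquots, ca. 1 mg wet weight) incubated with […] [3H]naloxone (25 Ci/mmol) for 30 min at 25 °C, with test peptides at three to five concentrations. Each concentration run as three separate sets of duplicates. ID50 taken from log-probit plots. The relative value is expressed against natural sheep beta-endorphin.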

[7] = target: T1, Opioid receptor (Rattus norvegicus); assay: Modulation of opioid receptor in rat vas deferens assessed as inhibition of electrically evoked contractions relative to natural sheep beta-endorphin; type: tissue-based; design: scale not given: the % may be the effect or the level left
Outline: (§3)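 Rat vas deferens, electrically stimulated; depression of contractions recorded over five increasing concentrations. Each concentration is the mean from six different tissues. ID50 derived from log-probit plots. The relative value and ratio are expressed against natural sheep beta-endorphin.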

[8] = target: T1, Opioid receptor (Rattus norvegicus); assay: Modulation of opioid receptor in rat vas deferens assessed as inhibition of electrically evoked contractions; type: tissue-based; outline: as §3
Cavia porcellus [9] = species on record: Cavia porcellus; assay: Modulation of opioid receptor in guinea pig ileum assessed as inhibition of electrically evoked contractions relative to natural sheep beta-endorphin; type: tissue-based; design: scale not given: the % may be the effect or the level left; outline: as §1
[10] = target: T1, Opioid receptor (Rattus norvegicus); assay: Displacement of [3H]naloxone from opioid receptor in rat brain after 30 mins; type: tissue-based; outline: as §2

Compound	Rf [1]	Rf [2]	Rf [3]	Rf [4]	ID50 (Cavia porcellus [5]) [nM]	Activity [6] [%]	Activity [7] [%]	ID50 [8] [nM]	Activity (Cavia porcellus [9]) [%]	ID50 [10] [nM]
CC[C@H](C)[C@H](NC(=O)[C@H](C)NC(=O)[C@H](CC(N)=O)NC(=O)[C@H](CCCCN)NC(=O)[C@H](Cc1ccccc1)NC(=O)[C@H](CC(C)C)NC(=O)[C@@H](NC(=O)[C@@H](NC(=O)[C@H](CC(C)C)NC(=O)[C@@H]1CCCN1C(=O)[C@@H](NC(=O)[C@H](CCC(N)=O)NC(=O)[C@H](CO)NC(=O)[C@H](CCCCN)NC(=O)[C@H](CCC(=O)O)NC(=O)[C@H](CO)NC(=O)[C@@H](NC(=O)[C@H](CC[S+](C)[O-])NC(=O)[C@H](Cc1ccccc1)N(C)C(=O)CNC(=O)[C@@H](C)NC(=O)[C@@H](N)Cc1ccc(O)cc1)[C@@H](C)O)[C@@H](C)O)C(C)C)[C@@H](C)O)C(=O)N[C@H](C(=O)N[C@@H](CCCCN)C(=O)N[C@@H](CC(N)=O)C(=O)N[C@@H](C)C(=O)N[C@@H](Cc1ccc(O)cc1)C(=O)N[C@@H](CCCCN)C(=O)N[C@@H](CCCCN)C(=O)NCC(=O)N[C@@H](CCC(=O)O)C(=O)O)[C@@H](C)CC (some centres undefined)	0.21	0.47	0.42	0.061	–	–	–	–	–	–
BETA-ENDORPHIN [listing 1 of 2 here]	0.2	0.47	0.45	0.077	–	–	–	–	–	–
BETA-ENDORPHIN [listing 2 of 2 here]	–	–	–	–	27	100	100	130	100	10
